Laboratory results: ChEMBL document CHEMBL4406921, “Discovery of Axelopran (TD-1211): A Peripherally Restricted μ-Opioid Receptor Antagonist” (ACS Med Chem Lett, 2019)
The source made the active and inactive calls. The rule behind the calls is not given here.

Tests used:
Mu-type opioid receptor [1] = target: T1, Mu-type opioid receptor (Homo sapiens, UniProt P35372); assay: Displacement of [3H]-DPN from recombinant human mu opioid receptor expressed in CHO-K1 cell membranes by radioligand binding assay
T1 sequence (P35372 whole entry): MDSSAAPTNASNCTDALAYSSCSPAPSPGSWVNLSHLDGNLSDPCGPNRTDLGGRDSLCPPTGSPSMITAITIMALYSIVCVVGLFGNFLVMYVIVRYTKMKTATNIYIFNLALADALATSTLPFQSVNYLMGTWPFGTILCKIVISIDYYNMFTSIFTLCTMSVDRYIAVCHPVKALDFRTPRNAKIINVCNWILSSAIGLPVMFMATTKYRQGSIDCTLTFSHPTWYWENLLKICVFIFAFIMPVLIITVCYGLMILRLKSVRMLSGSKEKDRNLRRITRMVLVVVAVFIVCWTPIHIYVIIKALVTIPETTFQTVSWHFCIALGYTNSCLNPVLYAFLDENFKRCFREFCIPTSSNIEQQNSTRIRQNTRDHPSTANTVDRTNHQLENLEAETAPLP
Summary of the method: (§1)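 Membranes from CHO-K1 cells stably transfected with human recombinant μ or δ receptor, or guinea pig κ receptor; competition with [3H]-DPN radioligand; affinity reported as pKi.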

[2] = target: T2, Kappa-type opioid receptor (Cavia porcellus, UniProt P41144); assay: Displacement of [3H]-DPN from guinea pig kappa opioid receptor expressed in CHO-K1 cell membranes by radioligand binding assay; summary of the method: as §1
T2 sequence (P41144 whole entry): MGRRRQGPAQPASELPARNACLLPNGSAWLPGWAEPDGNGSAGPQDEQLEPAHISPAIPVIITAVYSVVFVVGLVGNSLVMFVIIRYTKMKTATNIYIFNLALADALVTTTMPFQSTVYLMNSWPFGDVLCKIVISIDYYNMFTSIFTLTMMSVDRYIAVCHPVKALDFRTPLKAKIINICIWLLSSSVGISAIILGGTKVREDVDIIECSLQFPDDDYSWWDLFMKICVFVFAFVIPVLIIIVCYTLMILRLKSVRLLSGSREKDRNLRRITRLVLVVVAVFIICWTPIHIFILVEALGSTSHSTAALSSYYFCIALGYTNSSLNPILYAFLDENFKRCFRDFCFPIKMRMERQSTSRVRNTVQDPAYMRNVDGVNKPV

Mu-type opioid receptor [3] = target: T1, Mu-type opioid receptor; assay: Antagonist activity at human recombinant mu opioid receptor expressed in CHO-K1 cell membranes assessed as intrinsic activity at 10 pM to 20 uM incubated for 30 mins in presence of Eu-GTP by DELFIA GTP binding assay relative to DAMGO
[4] = Permeability coefficient, Kp in human Caco2 cells; assay type: ADME, cell-based; details: Caco-2, read-out: Kp
[5] = Half life in rat liver microsomes at 15 uM; assay type: ADME, Microsome
[6] = target: T3, Delta-type opioid receptor (Homo sapiens, UniProt P41143); assay: Displacement of [3H]-DPN from recombinant human delta opioid receptor expressed in CHO-K1 cell membranes by radioligand binding assay; summary of the method: as §1
T3 sequence (P41143 whole entry): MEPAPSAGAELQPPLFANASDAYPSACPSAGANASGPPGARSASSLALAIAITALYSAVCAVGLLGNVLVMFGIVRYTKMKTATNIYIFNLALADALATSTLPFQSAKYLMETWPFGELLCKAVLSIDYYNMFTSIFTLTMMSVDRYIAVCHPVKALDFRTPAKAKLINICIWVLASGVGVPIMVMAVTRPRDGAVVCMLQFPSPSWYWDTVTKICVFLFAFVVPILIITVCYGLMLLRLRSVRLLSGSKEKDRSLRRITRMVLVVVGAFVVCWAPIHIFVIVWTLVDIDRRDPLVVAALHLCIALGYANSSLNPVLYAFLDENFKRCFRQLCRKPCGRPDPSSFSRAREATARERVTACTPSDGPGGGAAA

[7] = Half life in dog liver microsomes at 3 uM; assay type: ADME, Canis lupus familiaris, Microsome
Mus musculus [8] = species on record: Mus musculus; assay: Peripheral selectivity index, ratio of ID50 for inhibition of morphine-induced delays in gastric emptying in ICR mouse to ID50 for inhibition of morphine-induced delays in intestinal transit in ICR mouse; assay type: functional
Mus musculus [9] = assay: Inhibition of morphine-induced delays in gastric emptying in po dosed ICR mouse administered via gavage pretreated with compound and 30 mins later injected with morphine followed 5 mins later by ingestion of test meal and measured after 60 mins; assay type: functional; details: for ED50: read-out: ID50 (the source's name)
Summary of the method: (§2)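 Mice dosed orally; reversal of morphine-induced delay in intestinal transit, delay in gastric emptying, or hot plate antinociception measured; dose-dependent responses fitted to give ID50 in mg/kg.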

[10] = Oral bioavailability in Sprague-Dawley rat at 10 mg/kg administered via gavage; assay type: ADME, organism-based; details: in vivo
[11] = Cmax in Sprague-Dawley rat at 10 mg/kg, po administered via gavage; assay type: ADME, organism-based; set-up: dose 10 mg/kg, route oral; details: in vivo
[12] = Oral bioavailability in human; assay type: ADME, organism-based; details: in vivo
[13] = AUC(0 to t) in Sprague-Dawley rat at 10 mg/kg, po administered via gavage; assay type: ADME, organism-based; details: in vivo
Mus musculus [14] = species on record: Mus musculus; assay: Peripheral selectivity index, ratio of ID50 for inhibition of morphine-induced antinociceptive activity in ICR mouse to ID50 for inhibition of morphine-induced delays in intestinal transit in ICR mouse; assay type: functional
Summary of the method: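 Mice were dosed orally with antagonist at several doses and challenged with morphine. ID50 values were taken from dose-dependent reversal of morphine-induced hot plate antinociception (CNS) and of morphine-induced delay in intestinal transit (peripheral). The index is the hot plate ID50 divided by the intestinal transit ID50.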

Mus musculus [15] = assay: Inhibition of morphine-induced delays in intestinal transit in po dosed ICR mouse administered via gavage pretreated with compound and 30 mins later injected with morphine followed 5 mins later by ingestion of test meal and measured after 60 mins; assay type: functional; details: for ED50: read-out: ID50 (the source's name); summary of the method: as §2
[16] = Half life in rat liver microsomes at 3 uM; assay type: ADME, Microsome
Mus musculus [17] = assay: Inhibition of morphine-induced antinociceptive activity in po dosed ICR mouse administered via gavage pretreated with compound and 30 mins later injected with morphine and measured after 30 mins by hot plate test; assay type: functional; details: for ED50: read-out: ID50 (the source's name); summary of the method: as §2
[18] = Half life in human liver microsomes at 3 uM; assay type: ADME, Microsome
Mesocricetus auratus = species on record: Mesocricetus auratus; assay: Antagonist activity at delta opiod receptor in golden syrian hamster vas deferens assessed as inhibition of electric field stimulated tissue contraction incubated for 15 mins in presence of […]
[19] = Oral bioavailability in fasted male Beagle dog; assay type: ADME, organism-based, Canis lupus familiaris; details: in vivo
Mu-type opioid receptor [20] = target: T1, Mu-type opioid receptor; assay: Antagonist activity at human recombinant mu opioid receptor expressed in CHO-K1 cell membrane assessed as inhibition of DAMGO-induced GTP binding incubated for 30 mins in presence of Eu-GTP by DELFIA GTP binding assay
Canis familiaris [21] = assay: Inhibition of loperamide-induced gastrointestinal contraction in Beagle dog at 3 mg/kg, po incubated with compound followed 15 mins later by treated with loperamide and measured for 30 mins; assay type: functional, organism-based; details: Canis lupus familiaris
[22] = target: T2, Kappa-type opioid receptor; assay: Antagonist activity at kappa opioid receptor in guinea pig ileum assessed as inhibition of electric field stimulated tissue contraction incubated for 15 mins in presence of U69593; assay type: tissue-based; details: read-out: pA2 (converted)
MDR1 = assay: Efflux ratio of permeability in dog MDCK-MDR1 cells; assay type: ADME, cell-based, Canis lupus familiaris
Canis familiaris [23] = assay: Reversal of morphine-induced sedation in Beagle dog at 3 mg/kg, po administered with compound prior to morphine challenge and measured up to 120 mins post-mophine administration; assay type: functional, organism-based; details: Canis lupus familiaris
[24] = target: T3, Delta-type opioid receptor; assay: Antagonist activity at human recombinant delta opioid receptor expressed in CHO-K1 cell membrane assessed as inhibition of DPDPE-induced [35S]-GTPgammaS binding incubated for 30 mins by time resolved fluorescence assay
[25] = Oral bioavailability in Sprague-Dawley rat at 5 mg/kg administered via gavage; assay type: ADME, organism-based; details: in vivo
Mu-type opioid receptor [26] = target: Mu-type opioid receptor (Cavia porcellus, UniProt P97266); assay: Antagonist activity at mu opioid receptor in guinea pig ileum assessed as inhibition of electric field stimulated contractions incubated for 15 mins in presence of endomorphin-1; assay type: tissue-based; details: read-out: pA2 (converted)
Sequence of Mu-type opioid receptor (Cavia porcellus, UniProt P97266) (P97266 whole entry): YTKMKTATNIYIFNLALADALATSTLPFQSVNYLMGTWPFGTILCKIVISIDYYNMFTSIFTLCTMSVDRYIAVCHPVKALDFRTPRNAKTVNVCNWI

[27] = Protein binding in human plasma; assay type: ADME, cell-free; details: read-out: PPB
[28] = Cmax in Sprague-Dawley rat at 5 mg/kg, po administered via gavage; assay type: ADME, organism-based; set-up: dose 5 mg/kg, route oral; details: in vivo
[29] = Drug uptake in rat brain at 20 mg/kg, po; assay type: ADME, organism-based; details: in vivo
Summary of the method: (§3)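 Rats given 20 mg/kg orally; CSF, brain and plasma concentrations measured to estimate CNS penetration.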

[30] = Drug uptake in rat cerebrospinal fluid at 20 mg/kg, po; assay type: ADME, organism-based; details: in vivo; summary of the method: as §3
Canis familiaris [31] = assay: Reversal of morphine-induced antinociception in Beagle dog at 3 mg/kg, po treated with compound prior to morphine challenge measured after 15 to 45 mins by hot plate test; assay type: functional, organism-based; details: Canis lupus familiaris
Mus musculus [32] = assay: Inhibition of morphine-dependent CNS-mediated withdrawal response in Swiss Webster mouse at 30 mg/kg, po after 60 mins; assay type: functional, organism-based
[33] = AUC(0 to t) in Sprague-Dawley rat at 5 mg/kg, po administered via gavage; assay type: ADME, organism-based; details: in vivo
[34] = target: Kappa-type opioid receptor (Cavia porcellus) (UniProt P41144); assay: Antagonist activity at guinea pig recombinant kappa opioid receptor expressed in CHO-K1 cell membrane assessed as inhibition of U69593-induced [35S]-GTPgammaS binding incubated for 30 mins by time resolved fluorescence assay
Sequence of Kappa-type opioid receptor (Cavia porcellus) (P41144 whole entry): as the sequence (P41144 whole entry) above

Rattus norvegicus [35] = assay: Reversal of castor oil-induced diarrhea in po dosed Sprague-Dawley rat po administered with compound and loperamide at 45 mins and 15 mins prior to castor oil administration and measured after 2 hrs; assay type: functional; details: read-out: ID50 (the source's name)
[36] = Oral bioavailability in fasted female Beagle dog; assay type: ADME, organism-based, Canis lupus familiaris; details: in vivo
[37] = Efflux ratio of permeability in human Caco2 cells; assay type: ADME, cell-based; details: Caco-2
Rattus norvegicus [38] = assay: Reversal of loperamide-induced delay in gastric emptying in po dosed Sprague-Dawley rat administered with compound and loperamide at 35 mins and 5 mins prior to test meal respectively measured after 60 mins; assay type: functional; details: read-out: ID50 (the source's name)
Rattus norvegicus [39] = assay: Reversal of morphine-induced antinociception in Sprague-Dawley rat at >60 mg/kg, po pretreated for 30 mins followed by morphine injection and measured after 60 mins by hot plate test; assay type: functional, organism-based
[40] = Half life in Sprague-Dawley rat at 5 mg/kg, po administered via gavage; assay type: ADME, organism-based; details: in vivo

Work on NC(=O)c1cccc([C@H]2C[C@H]3CC[C@@H](C2)N3CCN(CCCc2ccccc2)C(=O)CO)c1 yielded a Ki (Mu-type opioid receptor [1]) of 0.794 nM, a Ki [2] of 0.501 nM and an Intrinsic activity (Mu-type opioid receptor [3]) of -13%. For the same compound, the Papp [4] was 26 ×10⁻⁶ cm/s, the half-life at 15 µM [5] was 0.533 h and the Ki [6] was 31.6 nM.

Work on C[C@H]1CN(C[C@H](Cc2ccccc2)C(=O)NCC(=O)O)CC[C@H]1c1cccc(O)c1 yielded a Ki (Mu-type opioid receptor [1]) of 0.316 nM, a Ki [2] of 5.01 nM and an Intrinsic activity (Mu-type opioid receptor [3]) of -7%. For the same compound, the half-life at 3 µM [7] was over 1.5 h, the “Selectivity Index” value (Mus musculus [8]) was over 33 and the Papp [4] was 3 ×10⁻⁶ cm/s. The ED50 (Mus musculus [9]) was 0.6 mg/kg, the bioavailability [10] was 0.1% and the Ki [6] was 5.01 nM. It also gave a Cmax [11] of 10 ng/mL, a bioavailability [12] of 6% and an AUC(0-t) [13] of 2 ng·h/mL. The “Selectivity Index” value (Mus musculus [14]) was over 8, the ED50 (Mus musculus [15]) was 2.5 mg/kg and the half-life at 3 µM [16] was over 1.5 h. The ED50 (Mus musculus [17]) was over 20 mg/kg and the half-life at 3 µM [18] was over 1.5 h.

Work on NC(=O)c1cccc([C@H]2C[C@H]3CC[C@@H](C2)N3CCN(CC2CCCCC2)C(=O)[C@@H](O)CO)c1.O=S(=O)(O)O [AXELOPRAN SULFATE] yielded a Ki (Mu-type opioid receptor [1]) of 0.158 nM, a pKb (Mesocricetus auratus) of 8.4 and a Ki [2] of 0.126 nM. The Intrinsic activity (Mu-type opioid receptor [3]) was -3%, the half-life at 3 µM [7] was 0.45 h and the “Selectivity Index” value (Mus musculus [8]) was 161. The Papp [4] was 5 ×10⁻⁶ cm/s, the inhibition (Mus musculus [9]) was “Dose-dependent effect” and the ED50 (Mus musculus [9]) was 0.087 mg/kg. For the same compound, the bioavailability [19] was 45%, the pKb (Mu-type opioid receptor [20]) was 9.6 and the inhibition (Canis familiaris [21]) was “Active”. For the same compound, the Kb [22] was 1.58 nM, the Ki [6] was 1.58 nM and the efflux ratio (MDR1) was 24. The inhibition (Canis familiaris [23]) was “Active”, the pKb [24] was 8.8 and the bioavailability [25] was 27%. It also gave a Kb (Mu-type opioid receptor [26]) of 0.0794 nM, a fraction unbound [27] of 0.7 to 0.77 and a Cmax [28] of 210 ng/mL. The Drug uptake [29] was under 2%, the Drug uptake [30] was under 2% and the inhibition (Canis familiaris [31]) was “Active”. For the same compound, the inhibition (Mus musculus [32]) was “inactive”, the “Selectivity Index” value (Mus musculus [14]) was 40 and the AUC(0-t) [33] was 470 ng·h/mL. For the same compound, the inhibition (Mus musculus [15]) was “Dose-dependent effect”, the ED50 (Mus musculus [15]) was 0.35 mg/kg and the half-life at 3 µM [16] was 1.45 h. The pKb [34] was 9.5, the inhibition (Mus musculus [17]) was “Dose-dependent effect” and the ED50 (Mus musculus [17]) was 14 mg/kg. For the same compound, the ED50 (Rattus norvegicus [35]) was 0.01 mg/kg, the bioavailability [36] was 29% and the efflux ratio [37] was 10. The ED50 (Rattus norvegicus [38]) was 0.24 mg/kg, the inhibition (Rattus norvegicus [39]) was “Active” and the half-life at 3 µM [18] was 1.5 h. It also gave a half-life [40] of 1.3 h.
